Among the data in ChEMBL document CHEMBL5653631, “A Potent and Selective ULK1 Inhibitor Suppresses Autophagy and Sensitizes Cancer Cells to Nutrient Stress” (iScience, 2018) are fold change (FC) and inhibition values, retold here.

For assay [1], the target named is Cyclin-dependent kinase 13 (Homo sapiens) (UniProt Q14004). The experiment in a line: Inhibition of human recombinant CHED at 15 nM related to control ULK1.
Assay [2] concerns the target T1, Beta-adrenergic receptor kinase 1 (Homo sapiens) (UniProt P25098).
T1 sequence (whole entry): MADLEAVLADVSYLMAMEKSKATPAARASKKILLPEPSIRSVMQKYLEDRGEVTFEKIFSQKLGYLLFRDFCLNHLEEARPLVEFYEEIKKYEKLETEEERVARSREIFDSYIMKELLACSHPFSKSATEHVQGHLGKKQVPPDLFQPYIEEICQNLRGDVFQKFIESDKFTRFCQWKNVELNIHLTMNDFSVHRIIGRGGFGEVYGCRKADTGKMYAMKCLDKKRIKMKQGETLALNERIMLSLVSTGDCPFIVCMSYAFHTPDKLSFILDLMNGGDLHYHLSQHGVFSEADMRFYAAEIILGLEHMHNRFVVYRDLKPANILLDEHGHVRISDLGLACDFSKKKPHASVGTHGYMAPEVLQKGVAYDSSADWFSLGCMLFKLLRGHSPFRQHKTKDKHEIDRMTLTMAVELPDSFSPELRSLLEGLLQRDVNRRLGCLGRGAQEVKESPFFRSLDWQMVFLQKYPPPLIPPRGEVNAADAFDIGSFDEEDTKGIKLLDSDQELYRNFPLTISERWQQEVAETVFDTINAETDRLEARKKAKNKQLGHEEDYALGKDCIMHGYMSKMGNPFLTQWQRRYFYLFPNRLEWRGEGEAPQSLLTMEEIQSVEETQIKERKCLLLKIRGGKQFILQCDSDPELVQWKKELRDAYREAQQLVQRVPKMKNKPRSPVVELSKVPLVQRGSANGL
Briefly: Inhibition of human recombinant BARK1 at 15 nM in presence of ATP by radiometric assay relative to control. In outline:
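Part of a radiometric in vitro activity panel of 327 recombinant human kinases. Each kinase was tested in duplicate at one inhibitor concentration. Activity remaining was expressed as a percentage of the vehicle control, and percent inhibition was taken as 100 minus that value.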

For assay [3], the target named is T2, Inhibitor of nuclear factor kappa-B kinase subunit alpha (Homo sapiens) (UniProt O15111).
T2 sequence (whole entry): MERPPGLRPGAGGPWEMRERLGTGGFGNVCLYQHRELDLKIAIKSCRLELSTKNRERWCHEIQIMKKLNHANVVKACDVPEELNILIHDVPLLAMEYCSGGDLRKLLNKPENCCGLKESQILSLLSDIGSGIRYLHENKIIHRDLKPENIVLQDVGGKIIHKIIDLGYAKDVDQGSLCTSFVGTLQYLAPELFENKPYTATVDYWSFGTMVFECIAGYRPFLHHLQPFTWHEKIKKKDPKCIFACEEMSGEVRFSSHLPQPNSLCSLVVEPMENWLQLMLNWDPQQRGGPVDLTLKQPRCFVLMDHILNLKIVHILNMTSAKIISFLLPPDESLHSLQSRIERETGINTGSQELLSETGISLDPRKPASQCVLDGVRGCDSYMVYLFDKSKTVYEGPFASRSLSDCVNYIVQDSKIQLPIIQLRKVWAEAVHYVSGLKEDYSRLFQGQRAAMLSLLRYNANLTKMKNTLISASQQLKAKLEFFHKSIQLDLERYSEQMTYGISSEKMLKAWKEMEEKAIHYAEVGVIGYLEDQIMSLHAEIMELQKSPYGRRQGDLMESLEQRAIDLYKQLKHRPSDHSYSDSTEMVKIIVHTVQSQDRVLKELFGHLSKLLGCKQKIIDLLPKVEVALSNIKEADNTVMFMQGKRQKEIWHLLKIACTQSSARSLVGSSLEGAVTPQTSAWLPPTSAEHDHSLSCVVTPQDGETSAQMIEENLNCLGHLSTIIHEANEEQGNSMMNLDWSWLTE
The experiment in a line: Inhibition of human recombinant IKKa at 15 nM related to control ULK1.

Assay [4] has as its target Calcium/calmodulin-dependent protein kinase kinase 1 (Homo sapiens) (UniProt Q8N5S9). The experiment in a line: Inhibition of human recombinant CaMKK1 at 15 nM in presence of ATP by radiometric assay relative to control.
Assay [5] addresses Tyrosine-protein kinase receptor UFO (Homo sapiens) (UniProt P30530). The experiment in a line: Inhibition of human recombinant AXL at 15 nM related to control ULK1. In outline:
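Panel of 327 recombinant human kinases, each assayed in vitro by radiometric activity assay in duplicate at a single inhibitor concentration per compound, chosen with reference to its ULK1 inhibition. Activity remaining was expressed as percent of vehicle control, and percent inhibition was calculated as 100 minus percent activity remaining.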

In assay [6] the target is Tyrosine-protein kinase Blk (Homo sapiens) (UniProt P51451). The experiment in a line: Inhibition of human recombinant BLK at 40 nM related to control ULK1. Summed up: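 Radiometric activity assays in a panel of 327 human recombinant kinases, each run in duplicate at one inhibitor concentration. Activity remaining is expressed as percent of vehicle control, and percent inhibition is calculated as 100% minus percent activity remaining.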
Sequence of Tyrosine-protein kinase Blk (Homo sapiens) (P51451 2-505 limits assumed): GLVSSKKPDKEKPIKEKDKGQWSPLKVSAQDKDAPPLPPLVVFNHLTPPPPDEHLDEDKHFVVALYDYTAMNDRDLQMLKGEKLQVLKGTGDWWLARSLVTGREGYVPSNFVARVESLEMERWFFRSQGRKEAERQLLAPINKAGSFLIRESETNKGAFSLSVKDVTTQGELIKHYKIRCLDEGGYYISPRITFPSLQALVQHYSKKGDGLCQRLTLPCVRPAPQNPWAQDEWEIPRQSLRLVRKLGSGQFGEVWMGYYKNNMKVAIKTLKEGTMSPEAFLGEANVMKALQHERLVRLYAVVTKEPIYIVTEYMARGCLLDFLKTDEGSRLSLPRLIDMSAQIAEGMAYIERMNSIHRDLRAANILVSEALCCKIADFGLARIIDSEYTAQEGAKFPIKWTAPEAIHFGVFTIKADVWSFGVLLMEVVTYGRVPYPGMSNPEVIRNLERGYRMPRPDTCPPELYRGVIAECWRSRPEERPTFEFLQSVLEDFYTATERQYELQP

Assay [7] addresses High affinity nerve growth factor receptor (Homo sapiens) (UniProt P04629). The experiment in a line: Inhibition of human recombinant TRKA at 40 nM related to control ULK1.
Assay [8] deals with T3, Testis-specific serine/threonine-protein kinase 2 (Homo sapiens) (UniProt Q96PF2).
T3 sequence (whole entry): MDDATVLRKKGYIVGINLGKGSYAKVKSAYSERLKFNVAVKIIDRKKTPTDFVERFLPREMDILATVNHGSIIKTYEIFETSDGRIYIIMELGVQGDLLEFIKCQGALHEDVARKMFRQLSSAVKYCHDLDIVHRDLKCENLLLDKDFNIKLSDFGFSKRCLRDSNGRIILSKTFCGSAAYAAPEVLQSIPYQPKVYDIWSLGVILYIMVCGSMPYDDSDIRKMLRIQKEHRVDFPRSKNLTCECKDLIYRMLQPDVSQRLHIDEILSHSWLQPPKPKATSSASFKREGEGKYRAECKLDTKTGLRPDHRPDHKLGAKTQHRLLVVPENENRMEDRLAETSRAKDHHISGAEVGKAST
The experiment in a line: Inhibition of human recombinant TSSK2 at 500 nM in presence of ATP by radiometric assay relative to control.

Assay [9] addresses Wee1-like protein kinase (Homo sapiens) (UniProt P30291). The experiment in a line: Inhibition of human recombinant Wee1 at 500 nM in presence of ATP by radiometric assay relative to control.
The target in assay [10] is STE20-like serine/threonine-protein kinase (Homo sapiens) (UniProt Q9H2G2). Briefly: Inhibition of human recombinant SLK at 500 nM related to control ULK1.
Sequence of STE20-like serine/threonine-protein kinase (Homo sapiens) (Q9H2G2 whole entry, looked up): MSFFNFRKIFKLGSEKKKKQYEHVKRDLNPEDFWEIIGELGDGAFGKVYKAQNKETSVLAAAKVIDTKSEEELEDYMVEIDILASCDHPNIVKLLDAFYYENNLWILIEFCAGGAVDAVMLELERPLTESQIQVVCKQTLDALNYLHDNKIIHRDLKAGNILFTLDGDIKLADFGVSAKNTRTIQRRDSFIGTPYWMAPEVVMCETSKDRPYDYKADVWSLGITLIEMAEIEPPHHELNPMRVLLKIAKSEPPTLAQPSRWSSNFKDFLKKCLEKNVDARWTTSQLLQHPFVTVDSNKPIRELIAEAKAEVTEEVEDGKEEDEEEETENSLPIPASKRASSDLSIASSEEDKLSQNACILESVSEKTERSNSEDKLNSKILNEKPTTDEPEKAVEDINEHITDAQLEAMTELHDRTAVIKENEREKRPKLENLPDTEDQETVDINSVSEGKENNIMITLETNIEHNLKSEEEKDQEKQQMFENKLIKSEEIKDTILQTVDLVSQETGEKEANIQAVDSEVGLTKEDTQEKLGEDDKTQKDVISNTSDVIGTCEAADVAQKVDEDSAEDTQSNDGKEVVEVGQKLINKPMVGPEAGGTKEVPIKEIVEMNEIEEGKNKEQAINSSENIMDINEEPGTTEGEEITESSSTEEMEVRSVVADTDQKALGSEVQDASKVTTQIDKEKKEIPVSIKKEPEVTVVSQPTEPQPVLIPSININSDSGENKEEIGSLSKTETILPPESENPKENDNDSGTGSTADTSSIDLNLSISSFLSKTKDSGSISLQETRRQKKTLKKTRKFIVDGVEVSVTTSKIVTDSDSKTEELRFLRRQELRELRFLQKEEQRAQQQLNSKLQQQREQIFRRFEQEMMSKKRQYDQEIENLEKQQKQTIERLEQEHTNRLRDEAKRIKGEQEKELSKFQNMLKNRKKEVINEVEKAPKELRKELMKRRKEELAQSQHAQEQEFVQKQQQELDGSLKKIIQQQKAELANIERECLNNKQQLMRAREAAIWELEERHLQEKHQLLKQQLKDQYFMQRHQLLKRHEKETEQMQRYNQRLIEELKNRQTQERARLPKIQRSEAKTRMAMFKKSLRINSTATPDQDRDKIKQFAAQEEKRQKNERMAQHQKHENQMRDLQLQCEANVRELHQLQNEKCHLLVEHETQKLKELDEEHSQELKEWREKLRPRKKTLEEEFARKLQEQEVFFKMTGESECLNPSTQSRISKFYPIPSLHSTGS

SMILES strings stand for the structures.

Sequence of Calcium/calmodulin-dependent protein kinase kinase 1 (Homo sapiens) (Q8N5S9 whole entry, looked up): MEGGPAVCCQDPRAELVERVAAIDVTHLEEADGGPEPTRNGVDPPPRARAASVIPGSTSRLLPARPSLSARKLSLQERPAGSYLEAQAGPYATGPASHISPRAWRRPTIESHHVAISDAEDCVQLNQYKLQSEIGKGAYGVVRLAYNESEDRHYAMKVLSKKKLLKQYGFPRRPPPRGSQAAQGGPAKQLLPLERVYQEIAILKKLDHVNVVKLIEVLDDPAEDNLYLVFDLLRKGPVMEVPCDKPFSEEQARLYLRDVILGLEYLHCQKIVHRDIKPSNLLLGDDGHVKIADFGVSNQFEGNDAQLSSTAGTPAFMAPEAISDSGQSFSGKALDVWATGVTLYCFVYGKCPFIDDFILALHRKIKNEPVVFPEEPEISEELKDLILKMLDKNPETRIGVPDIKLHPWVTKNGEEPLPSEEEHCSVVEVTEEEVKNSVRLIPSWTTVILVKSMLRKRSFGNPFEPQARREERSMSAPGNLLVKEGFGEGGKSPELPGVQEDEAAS
Sequence of High affinity nerve growth factor receptor (Homo sapiens) (P04629 33-796 limits assumed): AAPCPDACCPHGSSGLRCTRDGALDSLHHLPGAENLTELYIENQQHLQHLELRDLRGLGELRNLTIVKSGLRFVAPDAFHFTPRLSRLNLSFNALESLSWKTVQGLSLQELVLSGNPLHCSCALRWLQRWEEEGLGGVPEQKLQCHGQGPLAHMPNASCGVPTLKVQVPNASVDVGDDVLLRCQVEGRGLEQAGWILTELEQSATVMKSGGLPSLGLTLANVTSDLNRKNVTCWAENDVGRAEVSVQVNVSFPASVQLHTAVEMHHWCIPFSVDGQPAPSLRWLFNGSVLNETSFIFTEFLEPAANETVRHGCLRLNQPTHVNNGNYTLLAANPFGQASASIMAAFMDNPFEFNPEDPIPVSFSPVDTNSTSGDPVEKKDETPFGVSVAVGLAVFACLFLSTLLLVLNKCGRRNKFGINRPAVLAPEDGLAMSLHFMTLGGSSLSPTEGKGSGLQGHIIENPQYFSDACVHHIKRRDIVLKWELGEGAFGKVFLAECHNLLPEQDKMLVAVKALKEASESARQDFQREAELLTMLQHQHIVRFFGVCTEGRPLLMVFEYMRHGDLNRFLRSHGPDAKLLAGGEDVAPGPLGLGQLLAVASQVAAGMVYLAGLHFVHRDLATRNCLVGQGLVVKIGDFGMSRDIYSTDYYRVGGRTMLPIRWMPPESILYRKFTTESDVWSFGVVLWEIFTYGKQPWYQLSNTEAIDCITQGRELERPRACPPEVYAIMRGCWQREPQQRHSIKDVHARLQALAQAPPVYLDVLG
Sequence of Cyclin-dependent kinase 13 (Homo sapiens) (Q14004 whole entry, looked up): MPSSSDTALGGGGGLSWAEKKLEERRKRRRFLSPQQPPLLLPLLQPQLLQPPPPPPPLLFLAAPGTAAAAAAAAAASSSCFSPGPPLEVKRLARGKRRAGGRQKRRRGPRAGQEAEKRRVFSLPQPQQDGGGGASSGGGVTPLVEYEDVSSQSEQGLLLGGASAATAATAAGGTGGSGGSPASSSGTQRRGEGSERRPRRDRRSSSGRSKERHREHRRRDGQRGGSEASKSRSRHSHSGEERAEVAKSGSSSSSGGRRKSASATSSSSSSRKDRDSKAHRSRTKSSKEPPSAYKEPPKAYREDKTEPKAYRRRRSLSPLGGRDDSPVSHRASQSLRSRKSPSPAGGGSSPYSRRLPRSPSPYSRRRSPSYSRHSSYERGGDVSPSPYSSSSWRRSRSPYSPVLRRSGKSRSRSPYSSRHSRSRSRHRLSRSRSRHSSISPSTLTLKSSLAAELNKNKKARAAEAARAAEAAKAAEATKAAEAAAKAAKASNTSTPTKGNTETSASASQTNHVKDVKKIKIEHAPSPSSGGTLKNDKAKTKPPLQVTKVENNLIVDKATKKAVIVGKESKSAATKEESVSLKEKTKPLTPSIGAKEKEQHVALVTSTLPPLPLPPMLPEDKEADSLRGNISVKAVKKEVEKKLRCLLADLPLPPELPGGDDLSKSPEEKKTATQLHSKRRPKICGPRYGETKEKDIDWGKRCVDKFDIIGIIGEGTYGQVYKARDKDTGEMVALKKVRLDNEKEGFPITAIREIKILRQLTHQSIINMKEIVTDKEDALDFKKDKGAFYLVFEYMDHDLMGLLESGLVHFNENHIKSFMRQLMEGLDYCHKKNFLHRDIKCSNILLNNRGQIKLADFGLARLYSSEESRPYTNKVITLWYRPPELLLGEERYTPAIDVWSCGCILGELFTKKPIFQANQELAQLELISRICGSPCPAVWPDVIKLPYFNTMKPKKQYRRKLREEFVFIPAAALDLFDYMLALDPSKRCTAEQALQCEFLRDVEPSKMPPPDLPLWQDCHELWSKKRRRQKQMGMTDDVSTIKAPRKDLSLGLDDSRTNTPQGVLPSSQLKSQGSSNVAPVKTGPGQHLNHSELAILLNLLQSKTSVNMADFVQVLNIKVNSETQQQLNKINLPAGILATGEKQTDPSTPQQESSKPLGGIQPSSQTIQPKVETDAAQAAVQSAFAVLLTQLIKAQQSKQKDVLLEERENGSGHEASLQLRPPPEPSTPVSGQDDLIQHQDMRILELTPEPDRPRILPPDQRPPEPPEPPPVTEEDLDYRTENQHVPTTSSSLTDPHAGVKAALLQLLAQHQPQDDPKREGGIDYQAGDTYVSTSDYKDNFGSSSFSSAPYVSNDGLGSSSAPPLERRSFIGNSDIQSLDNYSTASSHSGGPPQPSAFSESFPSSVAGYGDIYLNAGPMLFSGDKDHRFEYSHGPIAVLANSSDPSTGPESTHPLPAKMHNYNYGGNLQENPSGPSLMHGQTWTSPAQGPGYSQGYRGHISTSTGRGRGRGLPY

A word on the inhibition: it is the percentage by which the read-out fell short of the control. `CC(C)[C@H](NC(=O)c1cc(-c2cnn3cc(-c4ccc(OCCN5CCCCC5)cc4)cnc23)cs1)C(F)(F)F`: the results for the fold change (FC) in assay [1], in assay [3] and in assay [5] were 0, 0.01 and 0.13, respectively. For the same compound, the inhibition in [2] and in assay [4] was 0% each time.

Consider `O=C(N[C@@H](C1CC1)C(F)(F)F)c1cc(-c2cnn3cc(-c4ccc(F)cc4)cnc23)cs1`, for which the fold change (FC) in [6] stood at 0.23; in assay [7], 0.

For the compound `CNC(=O)c1ccccc1Oc1nc(Nc2cc(OC)c(OC)c(OC)c2)ncc1Br`, the inhibition in [8] was found to be 2%; in assay [9], 16%. The fold change (FC) in [10] was 0.2.
